Assay outcomes from PubChem BioAssay.
A3G deaminase = blocks human APOBEC3G single-stranded DNA deamination. inhibition, % at 20 µM. 330,000 compounds, 0.28% hits. recombinant A3G, ssDNA deamination FAM/TAMRA fluorescence. Q9HC16;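 active = inhibition of at least 40% at 20 µM, with no more than 30% in the related APOBEC3A deaminase screen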;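 also: plate controls were DMSO wells with A3G for no effect and wells lacking A3G enzyme for full effect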
Arrestin-AP2 inh = human beta-arrestin and AP2 interaction inhibition; FITC-arrestin peptide / GST-AP2 beads, flow cytometry; AP2 beta2 appendage carries R879A mutation; inhibition, % at 10 µM; 340,000 compounds, 0.31% hits;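 active = inhibition above a set limit, near 3 SD of compounds lacking own fluorescence, cut at about 54% in these data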;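 also: plate controls were DMSO wells for no effect and 5 µM unlabelled arrestin peptide for full effect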
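Material – GST-tagged AP2 beta2-adaptin appendage (R879A) on 4 µm glutathione beads · Probe or stimulus – fluorescein-tagged arrestin peptide at 50 nM final · Timing – 12 min plus 1 h, RT · Detection – bead flow cytometry, FITC channel · Read-out basis – inhibition as reduced fluorescein signal on beads, percent · Medium – PBS plus Tween 20 (0.05%) and BSA (0.1%)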
PolyA inh = inhibitors of polyadenylation in S. cerevisiae; S. cerevisiae SKY197-pL101 polyadenylation reporter, beta-gal luminescence; efflux-impaired pdr1/pdr3 knockout yeast; score 100 = 6 SD above DMSO; activity score, % at 12 µM; 300,000 compounds, 0.02% hits; AID 1875;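 active = lowest replicate activity score at least 50, where 100 means six control SD above control mean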;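 also: yeast exposed to compound for 9 h at 30 °C; higher score means more reporter readthrough which indicates perturbed polyadenylation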
UCH37 inh = inhibitors of human deubiquitinating enzyme UCH37. Q9Y5K5. purified proteasome/UCH37, Ub-AMC cleavage fluorescence. inhibition, % (test concentration not listed). 330,000 compounds, 0.33% hits;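 active = mean inhibition over replicate wells above about 20%, limit read from the data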;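 also: 0% = compound-free wells with enzyme and 100% = wells lacking proteasome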
Target sequence (Q9Y5K5 whole entry, looked up): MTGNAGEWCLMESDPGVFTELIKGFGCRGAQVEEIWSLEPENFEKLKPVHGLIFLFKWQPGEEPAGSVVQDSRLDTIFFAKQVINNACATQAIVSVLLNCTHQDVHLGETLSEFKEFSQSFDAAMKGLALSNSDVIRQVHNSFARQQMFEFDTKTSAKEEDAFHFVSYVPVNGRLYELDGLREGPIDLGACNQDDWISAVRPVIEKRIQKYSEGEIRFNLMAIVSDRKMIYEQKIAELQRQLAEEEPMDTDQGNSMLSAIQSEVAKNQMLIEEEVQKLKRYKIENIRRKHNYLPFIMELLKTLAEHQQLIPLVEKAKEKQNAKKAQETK
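Reagent: Ub-AMC substrate; assay system: Proteasome-associated human UCH37 deubiquitinase; controls: no-proteasome and no-compound wells; read-out: % inhibition of Ub-AMC cleavage fluorescence; timing: 30 min preincubation with enzyme, 25 min cleavage at room temperature; signal: AMC fluorescence from Ub-AMC cleavage, excitation 355 nm, emission 460 nm; buffer or medium: Tris-HCl pH 7.4 plus ovalbumin, ATP-MgCl2, DTT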
APOBEC3A inh = blocks human APOBEC3A ssDNA deamination | P31941 | recombinant A3A, FAM/TAMRA ssDNA deamination fluorescence | inhibition, % at 20 µM | 330,000 compounds, 0.41% hits | AID 493011;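 active = at least 40% inhibition at 20 µM here, with at most 30% in a related deaminase screen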;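 also: plate controls were A3A with DMSO for no effect and wells lacking A3A enzyme for full effect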
Target sequence (P31941 whole entry, looked up): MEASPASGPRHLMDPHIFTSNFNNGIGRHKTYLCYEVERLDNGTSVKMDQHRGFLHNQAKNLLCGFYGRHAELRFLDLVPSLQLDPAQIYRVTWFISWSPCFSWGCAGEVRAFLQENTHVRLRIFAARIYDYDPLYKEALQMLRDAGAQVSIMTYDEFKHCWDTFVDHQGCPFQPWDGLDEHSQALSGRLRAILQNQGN
AHR act = activators of human aryl hydrocarbon receptor. AID 2796. 320,000 compounds, 2.5% hits. activation, % at 5 µM. AHR-responsive luciferase reporter cells, luminescence. P35869; in the data active = activation above about 47%;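 also: 0% = vehicle wells and 100% = reference agonist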
UCH37 reconfirm = reconfirmed inhibitor of human deubiquitinase UCH37. shares compounds with UCH37 inh. Proteasome-bound UCH37, Ub-AMC cleavage fluorescence. inhibition, % at 20 µM. 480 compounds, 27% hits. AID 624100;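 active = average inhibition over replicates above about 50%, so the earlier screening hit is confirmed, limit read from the data; inactive = the rest, counted as false positives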;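 also: based on cleavage rate fitted by regression over a 30 min kinetic read; 0% = proteasome plus Ub-AMC and 100% = Ub-AMC without proteasome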
* hit, by the source's call; nt = not tested or not shown. Rows were chosen to be rich in hits. Some 3.4% of all compounds tested hit in one or more screens of this group.

SMILES | A3G deaminase | Arrestin-AP2 inh | PolyA inh | UCH37 inh | APOBEC3A inh | AHR act | UCH37 reconfirm
CC(=NN=C(N)N)c1ccccc1 | nt | nt | nt | 5.0 | nt | nt | nt
O=C1NC(=O)C(=Cc2ccc(N3CCOCC3)o2)C(=O)N1 | -6.4 | 12.8 | -20.6 | 27.0* | -2.1 | 2.8 | 35.7
O=c1[nH]c(=O)n(CCC2=CCCCC2)c(O)c1C=NCc1cccnc1 | -1.6 | -50.5 | 2.9 | 43.8* | 1.9 | 4.3 | 42.2
CCN(CC)CCN=Cc1c(O)n(CCC2=CCCCC2)c(=O)[nH]c1=O | -6.1 | 10.0 | -7.3 | -0.9 | 3.5 | -2.2 | nt
COc1cccc(N2C(=O)/C(=C/c3ccc(C)o3)C(=O)NC2=S)c1 | 7.0 | 1.2 | -3.6 | 4.9 | 9.4 | 5.4 | nt
COc1cc2[nH]c(=O)n(-c3ccccc3)c(=O)c2cc1OC | 4.1 | 7.6 | 28.9 | -24.0 | 2.3 | 4.3 | nt
COC(=O)C(O)(c1c[nH]c2ccccc12)C(F)(F)F (configuration not stated) | -2.6 | 5.3 | 9.6 | 1.2 | -0.7 | 9.0 | nt
COc1ccc(N2C(=O)/C(=C/c3ccc(N(C)C)o3)C(=O)NC2=S)cc1 | -8.4 | 40.6 | 7.4 | 25.2* | -2.3 | 0.7 | 25.2
CCCCCCCCCCCCCCCC[n+]1ccccc1 | nt | -8.1 | nt | 79.2* | nt | nt | 97.4*
CC1=C[C@@H](C)CC=C[C@H]2[C@@H]3O[C@]3(C)[C@@H](C)[C@H]3[C@H](Cc4c[nH]c5ccccc45)NC(=O)[C@]32C(=O)C=CC(=O)[C@@H]1O | nt | nt | nt | 1.4 | nt | nt | nt
O=C(CSC1c2ccccc2-c2ccccc21)NN=Cc1ccccc1C(=O)O | nt | nt | nt | 2.3 | nt | nt | nt
CCN(CC)c1ccc(/C=C2\C(=O)NC(=S)N(c3ccc(OC)cc3OC)C2=O)o1 | 0.2 | -9.6 | -50.5 | 26.8* | -0.2 | -1.7 | 31.9
COC(=O)C1=C(c2ccc(OC(F)(F)F)cc2)C[C@@H]2CC[C@H]1N2C(=O)NCCOc1ccc(OC)cc1 | -10.0 | 0.7 | nt | 48.6* | -1.6 | 0.0 | 4.0
Oc1cccc(C=NNP(=S)(c2ccccc2)c2ccccc2)c1 | nt | nt | nt | 1.3 | nt | nt | nt
COC(=O)C1=C(c2ccc(OC(F)(F)F)cc2)C[C@@H]2CC[C@H]1N2C(=O)NCCNC(C)=O | -9.2 | 33.2 | nt | -0.1 | 0.2 | -1.2 | nt
CCC12CN3CCN(CC(C3)C1=NNC(=O)c1ccncc1)C2 | nt | nt | nt | -0.7 | nt | nt | nt
CC(=O)C1C2c3ccccc3OC1(C)N=c1sc(=Cc3cnn(C)c3)c(=O)n12 (configuration not stated) | nt | nt | nt | 2.2 | nt | nt | nt
COc1cc(C(c2c(C)[nH]n(-c3ccccc3)c2=O)c2c(C)[nH]n(-c3ccccc3)c2=O)cc(OC)c1OC | 3.8 | 12.4 | 1.2 | 52.8* | -1.0 | 9.1 | 94.2*
Cc1c(N=Nc2c(O)[nH]c(=S)[nH]c2=O)c(=O)n(-c2ccccc2)n1C | 0.6 | 29.9 | -23.7 | 30.2* | 3.9 | 2.4 | 9.8
CC(=NO)c1ccc2ccc3ccccc3c2c1 | nt | nt | nt | 3.3 | nt | nt | nt
CCN(CC)c1ccc(/C=C2\C(=O)NC(=S)N(C)C2=O)o1 | -7.9 | 4.3 | -30.2 | 26.1* | -4.4 | 5.0 | 29.0
COC(=O)C(O)(c1c(C)[nH]n(-c2ccccc2)c1=O)C(F)(F)F (configuration not stated) | 5.5 | 5.9 | 7.4 | 84.9* | 1.1 | 11.6 | 60.1*
c1ccc(C[n+]2ccccc2)cc1 | -1.3 | 25.1 | -1.1 | 2.2 | 3.1 | -1.6 | nt
CC(=NNP(=S)(c1ccccc1)c1ccccc1)c1ccc(O)cc1O | nt | nt | nt | 5.0 | nt | nt | nt
COc1cc2c(cc1OC)-c1c(OC)c(OC)cc3c1C(C2)N(C)CC3 (configuration not stated) | -2.7 | 3.7 | 0.5 | 28.1* | 2.7 | 3.0 | 38.0
COC(=O)c1nc(-c2ccc3c(n2)C(=O)C(N)=C(OC)C3=O)c(N)c(-c2ccc(OC)c(OC)c2O)c1C | -0.5 | -2.0 | 8.0 | 69.0* | 2.9 | -3.4 | 36.7
Cn1c(=O)[nH]c2nncnc2c1=O | 10.9 | -1.4 | 4.1 | 30.1* | -1.4 | 1.8 | 39.9
CCn1nc(/C=C/c2ccccc2)nc2c(=O)n(C)c(=O)nc1-2 | -7.8 | 9.2 | -39.8 | 95.7* | -3.4 | nt | 99.9*
